Measured values as given in ChEMBL document CHEMBL1151818, “Antimalarial peptides from marine cyanobacteria: isolation and structural elucidation of gallinamide A” (J Nat Prod, 2009).
Calls of active or inactive are those of the source. The rule behind the calls is not given here. Non-standard residues stand in square brackets, D forms with d. Residues, ends and D or L forms follow the SMILES beside them. *: point of attachment. X1 = COC1=CC(=O)N(C(=O)[C@@H](O*)C(C)C)[C@H]1Cc1ccccc1; NMe2Val = CC(C)[C@@H](C(=O)*)N(C)C; NMeV = CN[C@H](C(=O)O)C(C)C

Experiments:
[1] = Cytotoxicity against african green monkey Vero cells; assay type: cell-based; conditions: chlorocebus sabaeus, read-out: TC50 (the source's name)
Trypanosoma cruzi = assay: Antitrypanosomal activity against Trypanosoma cruzi at 16.9 uM; assay type: functional, organism-based
Method in brief: (§1)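 In vitro assay; 16.9 µM was the highest concentration tested.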

NCI-H460 [2] = assay: Cytotoxicity against human NCI-H460 cells at 16.9 uM; assay type: functional, cell-based; method in brief: as §1
Leishmania donovani = assay: Antileishmanial activity against Leishmania donovani; assay type: functional, organism-based
Plasmodium falciparum = assay: Antimalarial activity against chloroquine-resistant Plasmodium falciparum W2; assay type: functional, organism-based
N2a = assay: Cytotoxicity against mouse Neuro2a cells at 16.9 uM; assay type: functional, cell-based; method in brief: as §1
NCI-H460 [3] = assay: Cytotoxicity against human NCI-H460 cells; assay type: functional; conditions: read-out: TC50 (the source's name); method in brief: as §1

## CC[C@H](C)[C@@H](C(=O)O[C@@H](CC(C)C)C(=O)N[C@@H](CC(C)C)C(=O)N[C@@H](C)/C=C/C(=O)N1C(=O)C=C(OC)[C@@H]1C)N(C)C [GALLINAMIDE A]
[1]
  CC50: 10.4 µM
Trypanosoma cruzi
  IC50: > 16.9 µM
NCI-H460 [2]
  Activity: inactive
Leishmania donovani
  IC50: 9.3 µM
Plasmodium falciparum
  IC50: 8.4 µM
N2a
  Activity: inactive

## CC1CS(=O)(=O)CCN1/N=C/c1ccc([N+](=O)[O-])o1 (stereo not given) [NIFURTIMOX]
Trypanosoma cruzi
  IC50: 13.5 µM

## COC1=CC(=O)N(C(=O)[C@@H](OC(=O)[C@@H]2CCCN2C(=O)[C@@H]2CCCN2C(=O)[C@H](C(C)C)N(C)C(=O)[C@@H](NC(=O)[C@H](C(C)C)N(C)C)C(C)C)C(C)C)[C@H]1Cc1ccccc1 [DOLASTATIN 15] (NMe2Val-V[NMeV]PP-X1)
NCI-H460 [3]
  CC50: 0.0024 µM
Plasmodium falciparum
  Activity: Active

## C[C@@H]1[C@H](O)[C@@H](C)/C=C/C=C/C=C/C=C/C=C/C=C/C=C/[C@H](O[C@@H]2O[C@H](C)[C@@H](O)[C@H](N)[C@@H]2O)C[C@@H]2O[C@](O)(C[C@@H](O)C[C@@H](O)[C@H](O)CC[C@@H](O)C[C@@H](O)CC(=O)O[C@H]1C)C[C@H](O)[C@H]2C(=O)O [AMPHOTERICIN B]
Leishmania donovani
  IC50: 0.103 µM
